Results on ten compounds are retold here after ChEMBL document CHEMBL2385008, “Inducers of hypoxic response: marine sesquiterpene quinones activate HIF-1” (2013).

The source made the active and inactive calls. The calls are words filed in the database; no cut-off is given here.

Assay [1] has as its system T47D. Kind of assay: Cytotoxicity against human T47D cells assessed as growth inhibition at 3 to 30 uM after 48 hrs by SRB assay. In kind it is functional, cell-based. The gist of the method: (§1)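 T47D or MDA-MB-231 breast tumor cells (DMEM/F12, 10% FBS, penicillin/streptomycin) plated in 96-well format and exposed to compound for 48 h. Viability read by sulforhodamine B staining and expressed as % inhibition relative to untreated control. One representative experiment in triplicate, mean with SD.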
A general note: The SRB assay estimates cell density from bound dye.

Assay [2] deals with T47D. Kind of assay: Activation of HIF-1 (unknown origin) transfected in human T47D cells at 3 to 30 uM after 16 hrs by luciferase reporter gene assay. In kind it is cell-based. The gist of the method:
(§2)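 T47D breast tumor cells grown in DMEM/F12 with L-glutamine, 10% FBS and penicillin/streptomycin, transfected with HIF-1 reporter pHRE3-TK-Luc; compound exposure 16 h. Luciferase activity normalized to untreated control as relative luciferase activity; 1,10-phenanthroline used as HIF-1 activator control. Mean + SD, n = 4.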
A general note: In a reporter assay the amount or activity of a reporter protein is the signal.

For assay [3], the system named is MDA-MB-231. Kind of assay: Cytotoxicity against human MDA-MB-231 cells assessed as growth inhibition at 3 to 30 uM after 48 hrs by SRB assay. In kind it is functional, cell-based. The gist of the method: as §1
The subject of assay [4] is T47D. Kind of assay: Activation of HIF-1 in human T47D cells assessed as increase in secreted VEGF production at 10 uM after 16 hrs by ELISA. It is filed as cell-based. The gist of the method:
(§3)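 T47D cells treated at 10 μM for 16 h. VEGF protein measured by ELISA in conditioned medium (secreted) or cell lysate (cellular), normalized to cellular protein by micro BCA assay. Untreated medium control; 1,10-phenanthroline positive control. Mean + SD pooled from two independent experiments (n = 3); p < 0.05 versus untreated control flagged.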
On the technique in general: ELISA stands for enzyme-linked immunosorbent assay.

In assay [5] the test system is T47D (Homo sapiens). Kind of assay: Activation of HIF-1 in human T47D cells assessed as increase in VEGF production at 10 uM after 16 hrs by ELISA.
Assay [6] has as its system T47D. Kind of assay: Activation of HIF-1 (unknown origin) transfected in human T47D cells at 10 uM after 16 hrs by luciferase reporter gene assay relative to control. In kind it is cell-based. The gist of the method: as §2
Assay [7] relates to T47D. Kind of assay: Activation of HIF-1 in human T47D cells assessed as increase in cellular VEGF production at 10 uM after 16 hrs by ELISA. In kind it is cell-based. The gist of the method: as §3
For assay [8], the system named is T47D. Kind of assay: Cytotoxicity against human T47D cells assessed as growth inhibition at 30 uM after 48 hrs by SRB assay relative to control. In kind it is functional. The conditions noted are these: read-out: GI. The gist of the method:
as §1

For `COC1=CC(=O)C2=C(C[C@]3(O2)[C@@H](C)CC[C@H]2C(C)(C)CCC[C@@]23C)C1=O`, the “growth inhibition (GI)” value in assay [1] and in assay [3] was “Dose-dependent effect” throughout. Moreover, the outcome in assay [2] was inactive.
For the compound `C=C1CCC[C@H]2[C@](C)(CC3=C(O)C(=O)C=C(OC)C3=O)[C@@H](C)CC[C@]12C` [ILIMAQUINONE], the “growth inhibition (GI)” value in assay [1] and in assay [3] was “Dose-dependent effect” each time. Further, the result in assay [4], in assay [5] and in assay [7] was Active. In assay [6], this compound gave an Activity of 930%. In addition, in assay [8], the inhibition of growth at 30 µM worked out at 56%.
Regarding `COC(=O)c1cc2c(c(O)c1O)O[C@@]1(C2)[C@@H](C)CC[C@H]2C(C)(C)CCC[C@@]21C`, the “growth inhibition (GI)” value in assay [1] and in assay [3] was “Dose-dependent effect” each time. Besides, in assay [2], the result was inactive.
Consider `COC1=CC(=O)C2=C(C[C@@H]3[C@@]4(C)CCCC(C)(C)[C@@H]4CC[C@@]3(C)O2)C1=O`, for which the “growth inhibition (GI)” value in assay [1] and in assay [3] was “Dose-dependent effect” throughout. Besides, the outcome in assay [2] was inactive.
On to `COC1=CC(=O)C(O)=C(C[C@]2(C)[C@H](C)CC[C@]34C[C@@]3(C)CCC[C@@H]24)C1=O`, for which the “growth inhibition (GI)” value in assay [1] and in assay [3] was “Dose-dependent effect” each time. Also, the result in assay [4], in assay [5] and in assay [7] was Active. In assay [6], this compound registered an Activity of 1000%. In assay [8], the inhibition of growth at 30 µM came to 58%.
Take `CC1(C)CCC[C@]2(C)[C@H]3Cc4cc(O)ccc4O[C@@]3(C)CC[C@@H]12`: the “growth inhibition (GI)” value in assay [1] and in assay [3] was “inactive” each time. Besides, the outcome in assay [2] was inactive.
Regarding `c1cnc2c(c1)ccc1cccnc12`, the result in assay [4] and in assay [7] was Active.
As for `C=C1CCC[C@@]23OC4=C(C[C@]2(C)[C@H](C)CC[C@@]13C)C(=O)C(OC)=CC4=O`, the “growth inhibition (GI)” value in assay [1] and in assay [3] was “Dose-dependent effect” throughout. For the same compound, in assay [2], the result was inactive.
`C=C1CCC[C@H]2[C@](C)(CC3=C(O)C(=O)C=C(OC)C3=O)[C@H](C)CC[C@@]12C` (relative stereo): the “growth inhibition (GI)” value in assay [1] and in assay [3] was “Dose-dependent effect” each time. Further, the outcome in assay [4], in assay [5] and in assay [7] was Active. Further, the Activity in assay [6] is 830%. In addition, the inhibition of growth at 30 µM in assay [8] was 60%.
On to `COC1=CC(=O)C2=C(C[C@]3(C)[C@H](C)CC[C@]45C[C@@]4(C)CCC[C@]53O2)C1=O`, for which the “growth inhibition (GI)” value in assay [1] and in assay [3] was “Dose-dependent effect” each time. Also, the outcome in assay [2] was inactive.
